Values after ≈ are worked out from the molar mass of the structure shown. Active and inactive are the calls of the source. No cut-off for these calls is given here.

Experimental findings from ChEMBL document CHEMBL3822438, “Chlorin p6-Based Water-Soluble Amino Acid Derivatives as Potent Photosensitizers for Photodynamic Therapy” (J Med Chem, 2016) are described below.

For data set [1], the system named is A-375. Description: Dark toxicity in human A375 cells assessed as reduction in cell surviving fraction at 50 to 300 uM after 48 hrs by cell counting kit-8 based spectrophotometric analysis. To be noted: a-375, 48 h. The essentials:
(§1)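 Survival fraction measured in the dark by CCK-8 after 48 h exposure at 37 °C to 300 µM or 50 µM. Cells were in 10% FBS medium (A375 in DMEM, B16-F10 in RPMI 1640). Viability read as absorbance at 450 nm after 1.5 h with CCK-8.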
Background: Tetrazolium dyes change colour on reduction, which living cells bring about.

The subject of data set [2] is A-375. Description: Phototoxicity in human A375 cells assessed as reduction in cell surviving fraction by irradiation with diode laser at 10 J/cm'2 after 24 hrs by cell counting kit-8 based spectrophotometric analysis. Format: functional. Put shortly: (§2)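 Survival fraction after PDT. Cells held 24 h at 2 µM or 0.2 µM, irradiated at 678 nm with 10 J/cm², then cultured another 24 h. Viability measured by CCK-8 at 450 nm.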

Data set [3] in a line: Ratio of IC50 for dark toxicity to IC50 for phototoxicity in mouse B16F10 cells by cell counting kit-8 based spectrophotometric analysis. Set-up: species or system B16-F10. To be noted: B16F10 cells, read-out: Ratio IC50. Put shortly: (§3)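 CCK-8 dark toxicity. 5×10^3 cells seeded in 10% FBS medium (A375 in DMEM, B16-F10 in RPMI 1640). Exposed to graded compound concentrations for 48 h at 37 °C, kept in the dark. Fresh medium and CCK-8 added for 1.5 h, then absorbance read at 450 nm to give IC50. Ratio is dark IC50 over IC50 under light.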

In data set [4] the test system is A-375. Description: Phototoxicity in human A375 cells assessed as cell viability after 24 hrs followed by irradiation with diode laser at 10 J/cm'2 measured after 24 hrs by cell counting kit-8 based spectrophotometric analysis. Format: functional. Conditions: Homo sapiens, A-375, light or radiation study, 24 h. Put shortly:
(§4)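 Phototoxicity by CCK-8. Cells loaded with a range of compound concentrations for 24 h at 37 °C, irradiated with a 678 nm diode laser at 10 J/cm², then incubated a further 24 h. Viability read as absorbance at 450 nm after 1.5 h with CCK-8.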

A short description of data set [5]: Phototoxicity in mouse B16F10 cells assessed as cell viability after 24 hrs followed by irradiation with diode laser at 10 J/cm'2 measured after 24 hrs by cell counting kit-8 based spectrophotometric analysis. Type of data set: functional, B16-F10. Conditions: Mus musculus, B16-F10, light or radiation study, 24 h. Put shortly: as §4
A short description of data set [6]: Dark toxicity in mouse B16F10 cells assessed as cell viability after 48 hrs by cell counting kit-8 based spectrophotometric analysis. Set-up: species or system B16-F10. To be noted: mouse, B16F10 cells. Put shortly: as §3
Data set [7] is described as follows: Dark toxicity in mouse B16F10 cells assessed as reduction in cell surviving fraction at 50 to 300 uM after 48 hrs by cell counting kit-8 based spectrophotometric analysis. To be noted: b16-f10, 48 h. Put shortly:
as §1

The nature of data set [8]: Ratio of IC50 for dark toxicity to IC50 for phototoxicity in human A375 cells. Type of data set: cell-based, A-375. Conditions: A375 cells, read-out: Ratio IC50. The essentials:
as §3

For data set [9], the system named is B16-F10. As to the kind of experiment: Phototoxicity in mouse B16F10 cells assessed as reduction in cell surviving fraction by irradiation with diode laser at 10 J/cm'2 after 24 hrs by cell counting kit-8 based spectrophotometric analysis. Format: functional. The essentials: as §2
A short description of data set [10]: Dark toxicity in human A375 cells assessed as cell viability after 48 hrs by cell counting kit-8 based spectrophotometric analysis. To be noted: human, A375 cells. Set-up: species or system A-375. Put shortly: as §3
In data set [11] the test system is B16-F10. As to the kind of experiment: Induction of apoptosis in mouse B16F10 cells assessed as necrotic/late apoptotic cells after 24 hrs followed by irradiation with diode laser at 10 J/cm'2 by alexa fluor 488 annexin V/PI double staining based flow cytometry. Format: functional, cell-based. On the technique in general: In flow cytometry, cells or beads pass a laser one at a time.

Data set [12] has as its system B16-F10. As to the kind of experiment: Induction of apoptosis in mouse B16F10 cells assessed as necrotic/late apoptotic cells at 2 uM after 24 hrs followed by irradiation with diode laser at 10 J/cm'2 by alexa fluor 488 annexin V/PI double staining based flow cytometry (reference value: 1.94%). Format: functional.
Data set [13] deals with B16-F10. Description: Induction of apoptosis in mouse B16F10 cells assessed as necrotic/late apoptotic cells at 5 uM after 24 hrs followed by irradiation with diode laser at 10 J/cm'2 by alexa fluor 488 annexin V/PI double staining based flow cytometry (reference value: 1.94%). Type of data set: functional.
Data set [14] is described as follows: Ratio of IC50 for test compound to IC50 for verteporfin for dark toxicity in mouse B16F10 cells by cell counting kit-8 based spectrophotometric analysis. Set-up: species or system B16-F10. To be noted: read-out: Ratio IC50.
A short description of data set [15]: Drug uptake in mitochondria of mouse B16F10 cells at 10 uM incubated in dark for 24 hrs by mito tracker green FM dye based confocal microscopy. Type of data set: ADME. To be noted: b16-f10, 24 h.
Data set [16] in a line: Drug uptake in endoplasmic reticulum of mouse B16F10 cells at 10 uM incubated in dark for 24 hrs by ER tracker green dye based confocal microscopy. Format: ADME, cell-based. To be noted: b16-f10, 24 h.
Data set [17] in a line: Ratio of IC50 for dark toxicity to IC50 for phototoxicity in human A375 cells by CCK-8 assay.
A short description of data set [18]: Dark toxicity in mouse B16F10 cells assessed as cell viability after 48 hrs by MTT assay. Format: cell-based, B16-F10. To be noted: mouse, B16F10 cells. Put shortly:
(§5)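 B16-F10 cells in RPMI 1640 with 10% FBS. Dark arm: compound for 48 h. Light arm: compound for 24 h, then 678 nm diode laser at 10 J/cm², then a further 24 h. Read-out by MTT for 4 h, formazan dissolved in DMSO, absorbance at 490 nm. Ratio is dark IC50 over light IC50.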

In data set [19] the test system is B16-F10. As to the kind of experiment: Phototoxicity in mouse B16F10 cells assessed as reduction in cell surviving fraction by irradiation with diode laser at 10 J/cm'2 at 5 uM after 24 hrs by cell counting kit-8 based spectrophotometric analysis. Type of data set: functional. The essentials:
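B16-F10 cells exposed to 5 µM for 24 h, then given varying 678 nm laser light doses. After a further 24 h, survival fraction was read by CCK-8 absorbance at 450 nm.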

The subject of data set [20] is B16-F10. As to the kind of experiment: Induction of apoptosis in mouse B16F10 cells assessed as early apoptotic cells at 5 uM after 24 hrs followed by irradiation with diode laser at 10 J/cm'2 by alexa fluor 488 annexin V/PI double staining based flow cytometry (reference value: 0.08%). Format: functional.
Data set [21] concerns B16-F10. Description: Induction of apoptosis in mouse B16F10 cells assessed as early apoptotic cells at 2 uM after 24 hrs followed by irradiation with diode laser at 10 J/cm'2 by alexa fluor 488 annexin V/PI double staining based flow cytometry (reference value: 0.08%). Type of data set: functional.
Data set [22] in a line: Drug uptake in golgi apparatus of mouse B16F10 cells at 10 uM incubated in dark for 24 hrs by golgi tracker green dye based confocal microscopy. Type of data set: ADME, cell-based. Conditions: b16-f10, 24 h.
The nature of data set [23]: Ratio of IC50 for test compound to IC50 for verteporfin for dark toxicity in human A375 cells by cell counting kit-8 based spectrophotometric analysis. Set-up: species or system A-375. Conditions: read-out: Ratio IC50.
Data set [24] can be described thus: Drug uptake in lysosomes of mouse B16F10 cells at 10 uM incubated in dark for 24 hrs by lyso tracker green dye based confocal microscopy. Format: ADME, cell-based, Lysosome. To be noted: b16-f10, 24 h.
A short description of data set [25]: Ratio of IC50 for dark toxicity to IC50 for phototoxicity in mouse B16F10 cells by MTT assay. Format: cell-based, B16-F10. To be noted: B16F10 cells, read-out: Ratio IC50. Put shortly:
as §5

A short description of data set [26]: Drug uptake in nucleus of mouse B16F10 cells at 10 uM incubated in dark for 24 hrs by confocal microscopy. Format: ADME, cell-based. Conditions: b16-f10, 24 h.
Data set [27] in a line: Antitumor activity against B16F10 cells implanted in C57BL/6 mouse assessed as survival time at 1 mg/kg, iv administered for 2 hrs followed by irradiation with laser at 150 J/cm'2 for 10 mins (reference value: 13 days). Type of data set: functional, B16-F10.
The subject of data set [28] is B16-F10. As to the kind of experiment: (§6) Phototoxicity in mouse B16F10 cells assessed as cell viability after 24 hrs followed by irradiation with diode laser at 10 J/cm'2 measured after 24 hrs by MTT assay. Format: functional, cell-based. Put shortly:
as §5

The nature of data set [29]: as §6. Format: functional, cell-based, B16-F10. Conditions: Mus musculus, B16-F10, light or radiation study, 24 h. The essentials:
as §5

Data set [30] concerns B16-F10. As to the kind of experiment: Antitumor activity against B16F10 cells implanted in C57BL/6 mouse assessed as tumor growth inhibition at 1 mg/kg, iv administered for 2 hrs followed by irradiation with laser at 150 J/cm'2 for 10 mins. Type of data set: functional, organism-based. Put shortly: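 B16-F10 cells (2×10^4) inoculated subcutaneously into the right thigh of male C57BL/6 mice aged 6-8 weeks. Mice with tumours 6-8 mm in diameter were used, 5 per group. Irradiation at 678 nm diode laser, 250 mW/cm² for 10 min, 2 h after i.v. dosing. Tumour volume measured by caliper as (W²×L)/2. Survival recorded daily and analysed by Kaplan-Meier with log-rank test.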

The nature of data set [31]: Aqueous solubility of the compound in PBS buffer at pH 7.4. Type of data set: physicochemical.

One may read the IC50 as the midpoint of a concentration-inhibition curve. On to `C=Cc1c(C)c2cc3nc(c(C(=O)OC)c4[nH]c(cc5nc(cc1[nH]2)C(C)=C5CC)c(C)c4C(=O)OC)[C@@H](CCC(=O)N[C@@H](CCC(=O)O)C(=O)O)[C@@H]3C`, for which the Activity result in [1] was “Non-toxic”; in [2], “Dose-dependent effect”; in data set [7], “Non-toxic”; in data set [9] it was “Dose-dependent effect”. For the same compound, the selectivity ratio in data set [3] is 233; in data set [8], above 195. Also, the IC50 in data set [4] worked out at 1540 nM; in [5], 1220 nM. Further, the IC50 at 48 h in data set [6] was 284000 nM; in data set [10], above 300000 nM.

For orientation: solubility means the dissolved amount per volume that the medium holds. In the case of `C=Cc1c(C)c2cc3nc(c(C(=O)OC)c4[nH]c(cc5nc(cc1[nH]2)C(C)=C5CC)c(C)c4C(=O)OC)[C@@H](CCC(=O)N[C@@H](CC(=O)O)C(=O)O)[C@@H]3C`, the Activity result was “Dose-dependent effect” in data set [11]; 68.23% in [12]; 82.05% in [13]; “Non-toxic” in [1]; “Dose-dependent effect” in data set [2]; 5.61% in [20]. In addition, the Activity is 0.3% in data set [21], “Non-toxic” in data set [7], “Dose-dependent effect” in data set [9] and “Dose-dependent effect” in data set [28]. Besides, the selectivity ratio in data set [14] was above 8.3; in [17], above 306; in data set [3] it was above 441; in data set [23], above 8.3; in [25] it was above 400; in data set [8], above 306. Moreover, the Drug uptake result was “Active” in data set [15]; “Active” in data set [16]; “Active” in [22]; “Active” in [24]; “Not Active” in [26]. The half-maximal inhibitory concentration (IC50) at 48 h in data set [18], in [6] and in data set [10] was above 300000 nM in each case. Further, the outcome in [19] was Active. Moreover, the values for the IC50 in data set [4], in [5] and in data set [29] were 980 nM, 680 nM and 750 nM, respectively. Further, the MST in [27] was found to be 21 days. Further, in data set [30], the TGI entry is “Active”. This compound also gave a solubility in data set [31] of 41.7 µM (≈ 30.3 µg/mL).

Turning to `CCC1=C(C)c2cc3[nH]c(cc4nc(c(C(=O)OC)c5[nH]c(cc1n2)c(C)c5C(=O)OC)C(CCC(=O)N[C@@H](CC(=O)O)C(=O)O)=C4C)[C@@]1(C)C3=CC=C(C(=O)OC)[C@H]1C(=O)OC`, the selectivity ratio in data set [3] is 118; in [8] it was above 99.3. For the same compound, the IC50 was determined as 3020 nM in data set [4] and 2290 nM in [5]. For the same compound, the values for the IC50 at 48 h in data set [6] and in [10] were 271000 nM and above 300000 nM, respectively.

As for `CCC1=C(C)c2cc3[nH]c(cc4nc(c(C(=O)OC)c5[nH]c(cc1n2)c(C)c5C(=O)OC)C(CCC(=O)O)=C4C)[C@@]1(C)C3=CC=C(C(=O)OC)[C@H]1C(=O)OC`, the selectivity ratio in [3] turned out to be 16.7; in data set [8] it was 15.5. The values for the IC50 in data set [4] and in [5] were 1470 nM and 920 nM, respectively. Further, the IC50 at 48 h was 15300 nM in [6] and 22800 nM in data set [10].
